Data from article PMC4823774 (Bioorganic & medicinal chemistry letters, 2016).
Values belong to the compound of their own block, whether it stands above or below them.

Assays:
human mGlu1 = human mGlu1 (Homo sapiens, UniProt Q13255); experiment: Calcium mobilization mGlu1 PAM assay; type: cell-based
Method in brief: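 Tetracycline-inducible human mGlu1 T-REx-293 cells, induced overnight at 80,000 cells/well with 50 ng/mL tetracycline. Loaded with 1.15 μM Fluo-4 AM in HBSS/20 mM HEPES/2.5 mM probenecid, 45 min, 37 °C. Half-log dilutions or DMSO preincubated 2.5 min, then EC20 glutamate for 1 min. ECmax glutamate on vehicle wells. Peak minus pre-agonist basal fluorescence; concentration-response curve fitting.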

[1] = Rat brain homogenate binding; type: in vitro ADME
[2] = Rat liver microsome stability and intrinsic clearance; type: in vitro ADME; conditions: for stability in rat liver microsomes: in words
[3] = Human liver microsome stability and intrinsic clearance; type: in vitro ADME; conditions: for stability in human liver microsomes: in words
CNS penetration = conditions: in vivo
Human plasma stability = type: in vitro ADME
CYP = CYP profile; type: in vitro ADME
Rat plasma stability = type: in vitro ADME
[4] = Clearance in in vitro DMPK assays, species not stated; type: in vitro ADME

human mGlu1, sequence (Q13255 19-1194): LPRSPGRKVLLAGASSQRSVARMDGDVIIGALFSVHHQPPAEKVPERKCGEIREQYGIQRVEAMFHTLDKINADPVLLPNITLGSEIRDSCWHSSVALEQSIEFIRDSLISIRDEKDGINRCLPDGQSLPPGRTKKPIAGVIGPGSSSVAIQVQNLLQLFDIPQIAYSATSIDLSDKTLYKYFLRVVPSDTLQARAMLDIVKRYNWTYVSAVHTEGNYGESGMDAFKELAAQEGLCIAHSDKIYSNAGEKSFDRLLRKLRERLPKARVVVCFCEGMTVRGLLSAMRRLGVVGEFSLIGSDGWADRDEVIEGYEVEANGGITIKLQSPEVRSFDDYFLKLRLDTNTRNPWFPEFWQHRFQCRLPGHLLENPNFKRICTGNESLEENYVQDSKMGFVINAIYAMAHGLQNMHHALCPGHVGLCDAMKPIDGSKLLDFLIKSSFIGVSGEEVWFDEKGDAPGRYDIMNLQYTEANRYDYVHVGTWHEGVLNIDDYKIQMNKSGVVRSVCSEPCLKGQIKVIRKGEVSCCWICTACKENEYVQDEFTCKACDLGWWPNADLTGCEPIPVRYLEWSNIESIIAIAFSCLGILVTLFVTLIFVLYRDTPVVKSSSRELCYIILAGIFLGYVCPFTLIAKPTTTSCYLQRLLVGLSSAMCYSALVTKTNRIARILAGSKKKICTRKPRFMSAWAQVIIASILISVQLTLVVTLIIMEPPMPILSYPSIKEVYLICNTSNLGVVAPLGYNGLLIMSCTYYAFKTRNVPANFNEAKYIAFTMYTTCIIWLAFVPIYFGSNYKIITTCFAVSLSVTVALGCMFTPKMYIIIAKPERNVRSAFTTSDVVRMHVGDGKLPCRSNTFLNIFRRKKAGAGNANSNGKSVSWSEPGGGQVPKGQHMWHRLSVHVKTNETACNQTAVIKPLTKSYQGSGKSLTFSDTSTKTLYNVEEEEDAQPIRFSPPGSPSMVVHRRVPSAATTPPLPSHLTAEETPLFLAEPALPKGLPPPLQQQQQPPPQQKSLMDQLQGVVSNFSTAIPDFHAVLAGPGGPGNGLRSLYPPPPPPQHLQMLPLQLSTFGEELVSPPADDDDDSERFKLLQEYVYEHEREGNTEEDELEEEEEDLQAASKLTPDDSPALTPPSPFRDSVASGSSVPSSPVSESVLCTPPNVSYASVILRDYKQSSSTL

Structure (SMILES): Cc1ccoc1C(=O)Nc1ccc(N2C(=O)Cc3ccccc32)c(Cl)c1 [20g]
mGlu1 PAM activity (in words) (human mGlu1): inactive

Structure (SMILES): Cc1ccoc1C(=O)Nc1ccc(N2C(=O)[C@H]3CCCC[C@H]3C2=O)c(Cl)c1 [20a]
mGlu1 PAM activity (in words) (human mGlu1): inactive

Structure (SMILES): Cc1ccoc1C(=O)Nc1ccc(N2C(=O)[C@@H]3CCCC[C@H]3C2=O)c(Cl)c1 [20b]
mGlu1 PAM activity (in words) (human mGlu1): inactive

Structure (SMILES): Cc1ccoc1C(=O)Nc1ccc(NC(=O)c2ccccc2C(=O)O)c(Cl)c1 [20c]
CNS penetration (in words) (CNS penetration): not CNS penetrant

Structure (SMILES): Cc1ccoc1C(=O)Nc1ccc(N2C(=O)Cc3ccccc3C2=O)c(Cl)c1 [compound 17]
stability in human plasma (Human plasma stability): unstable
CYP profile (in words) (CYP): clean CYP profile
stability in rat plasma (Rat plasma stability): unstable

Structure (SMILES): Cc1ccoc1C(=O)Nc1ccc(N2Cc3ccccc3C2)c(Cl)c1 [20f]
mGlu1 PAM activity (in words) (human mGlu1): active

Structure (SMILES): Cc1ccoc1C(=O)Nc1ccc(N2C(=O)CCc3ccccc32)c(Cl)c1 [compound 19]
clearance (in words) [4]: supprahepatic
stability in human plasma (Human plasma stability): stable
stability in rat plasma (Rat plasma stability): stable

Structure (SMILES): Cc1ccoc1C(=O)Nc1ccc(N2CCc3ccccc32)c(Cl)c1 [20h]
mGlu1 PAM activity (in words) (human mGlu1): active

Structure (SMILES): Cc1ccoc1C(=O)Nc1ccc(N2Cc3ccccc3C2=O)c(Cl)c1 [20e]
stability in rat liver microsomes [2]: complete stability
stability in human liver microsomes [3]: complete stability
mGlu1 PAM activity (in words) (human mGlu1): active

Results, then the compound that gave them:

CLp (In vivo rat PK): 11.1 mL/min/kg
brain homogenate binding [1]: > 99%
stability in rat liver microsomes [2]: hydrolytically stable
CLhep predicted ([2]; liver microsomes): 54.1 mL/min/kg
stability in human liver microsomes [3]: hydrolytically stable
CLhep predicted ([3]; liver microsomes): 8.53 mL/min/kg
mGlu1 pEC50 (±SEM) (human mGlu1; calcium mobilization, n=3 in triplicate, tables): 6.75±0.07
Structure (SMILES): Cc1ccoc1C(=O)Nc1ccc(N2Cc3c(Cl)cccc3C2=O)c(Cl)c1 [21a, N-(3-chloro-4-(4-chloro-1-oxoisoindolin-2-yl)phenyl)-3-methylfuran-2-carboxamide]

EC50 (human mGlu1): ~1000 nM
Structure (SMILES): Cc1ccoc1C(=O)Nc1ccc(N2Cc3c(Cl)cccc3C2=O)cc1F [22h]

EC50 (human mGlu1): ~1000 nM
Structure (SMILES): Cc1cccnc1C(=O)Nc1ccc(N2Cc3c(Cl)cccc3C2=O)c(Cl)c1 [22k]
